The results in this text go back to ChEMBL document CHEMBL1130251, “Enzymatic properties of the unnatural beta-L-enantiomers of 2',3'-dideoxyadenosine and 2',3'-didehydro-2',3'-dideoxyadenosine” (J Med Chem, 1997).

Compound in series [1]: Nc1ncnc2c1ncn2[C@H]1C=C[C@@H](CO)O1
Nature of the series: (§1) Inhibitory activity against bovine liver adenosine Kinase; NS, […]=nonsubstrate, noninhibitor/inhibitor. Particulars: Bos taurus. Put shortly:
(§2)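 Adenosine kinase purified from bovine liver, 0.38–7.6 μg·mL⁻¹, at 37 °C. Medium: 100 mM Tris HCl pH 7.4, 100 mM KCl, 4.8 mg·mL⁻¹ BSA, 0.5 mM MgCl2, 1 mM ATP, test nucleoside. 5'-Phosphorylation monitored by C-18 HPLC (phosphate pH 6/acetonitrile gradient). Inhibition assessed against 50 μM adenosine.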

Compound in series [2]: Nc1ncnc2c1ncn2[C@H]1CC[C@@H](CO)O1
The description is as §1. The note with it: Bos taurus. The gist of the method:
as §2

B1: Adenosine kinase (Toxoplasma gondii), Q9TVW2 (protein)
chain: MAVDSSNSATGPMRVFAIGNPILDLVAEVPSSFLDEFFLKRGDATLATPEQMRIYSTLDQFNPTSLPGGSALNSVRVVQKLLRKPGSAGYMGAIGDDPRGQVLKELCDKEGLATRFMVAPGQSTGVCAVLINEKERTLCTHLGACGSFRLPEDWTTFASGALIFYATAYTLTATPKNALEVAGYAHGIPNAIFTLNLSAPFCVELYKDAMQSLLLHTNILFGNEEEFAHLAKVHNLVAAEKTALSTANKEHAVEVCTGALRLLTAGQNTGATKLVVMTRGHNPVIAAEQTADGTVVVHEVGVPVVAAEKIVDTNGAGDAFVGGFLYALSQGKTVKQCIMCGNACAQDVIQHVGFSLSFTSLPC
As for B1, the Km entry in series [1] was “NS, NI/Ado”; in series [2], “NS, NI/Ado”.
